Laboratory results published in BindingDB's records for doi:10.1021/jm991078x (Insituto De Qu?mica M?dica (Csic), 1999).

Experiments:
[1] = target: T1, Cholecystokinin receptor type A (Rattus norvegicus, UniProt P30551); assay: Binding affinity by competitive inhibition of the radioligand [3H]pCCK-8 at Cholecystokinin type A receptor from rat pancreas
T1 sequence (P30551 whole entry): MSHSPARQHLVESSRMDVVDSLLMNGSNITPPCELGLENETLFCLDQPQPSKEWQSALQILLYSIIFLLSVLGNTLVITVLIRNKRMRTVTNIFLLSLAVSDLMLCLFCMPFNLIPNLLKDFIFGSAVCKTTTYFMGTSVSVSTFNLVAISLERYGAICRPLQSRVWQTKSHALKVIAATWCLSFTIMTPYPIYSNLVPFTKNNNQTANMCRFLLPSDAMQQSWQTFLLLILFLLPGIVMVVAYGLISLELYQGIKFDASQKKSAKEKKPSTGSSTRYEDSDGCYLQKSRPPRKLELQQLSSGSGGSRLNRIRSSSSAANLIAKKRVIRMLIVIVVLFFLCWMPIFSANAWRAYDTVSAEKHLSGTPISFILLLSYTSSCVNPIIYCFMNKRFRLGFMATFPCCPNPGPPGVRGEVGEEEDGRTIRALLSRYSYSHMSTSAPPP
Summary of the method: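 Rat pancreas homogenized in Pipes HCl pH 6.5 with 30 mM MgCl2, centrifuged twice at 50000g, 4 °C. Membranes (0.2 mg protein/tube) incubated with 0.5 nM [3H]pCCK-8 plus bacitracin and soybean trypsin inhibitor (0.2 mg/mL each) for 120 min at 25 °C. […]. Seven concentrations in triplicate, at least three experiments.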

[2] = target: T2, Gastrin/cholecystokinin type B receptor (Rattus norvegicus, UniProt P30553); assay: Binding affinity by competitive inhibition of the radioligand [3H]pCCK-8 at Cholecystokinin type B receptor from rat cerebral cortex membrane
T2 sequence (P30553 whole entry): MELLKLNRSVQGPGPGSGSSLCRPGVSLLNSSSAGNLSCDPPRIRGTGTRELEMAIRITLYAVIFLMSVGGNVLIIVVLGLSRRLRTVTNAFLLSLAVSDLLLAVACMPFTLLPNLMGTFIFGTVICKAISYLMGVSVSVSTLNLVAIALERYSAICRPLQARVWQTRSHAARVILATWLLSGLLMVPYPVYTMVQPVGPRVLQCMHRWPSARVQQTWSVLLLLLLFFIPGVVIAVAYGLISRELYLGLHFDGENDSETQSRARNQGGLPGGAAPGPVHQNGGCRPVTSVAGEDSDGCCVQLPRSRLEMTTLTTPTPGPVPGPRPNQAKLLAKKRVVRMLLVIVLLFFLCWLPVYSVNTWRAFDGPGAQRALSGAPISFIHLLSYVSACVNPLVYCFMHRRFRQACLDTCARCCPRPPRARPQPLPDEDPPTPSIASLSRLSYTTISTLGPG

| Structure (SMILES) | IC50 [1] | IC50 [2] |
| --- | --- | --- |
| O=C(N[C@H]1CCCN2C(=O)N(Cc3ccccc3)C(=O)C[C@H]12)c1cc2ccccc2[nH]1 | > 1 µM | > 10 µM |
| O=C(Cc1c[nH]c2ccccc12)N[C@H]1CCCN2C(=O)N(Cc3ccccc3)C(=O)C[C@@H]12 [N-((4aS,5S)-2-Benzyl-1,3-dioxo-octahydro-pyrido[1,2-c]pyrimidin-5-yl)-2-(1H-indol-3-yl)-acetamide; compound with 1H-indole-3-carboxylic acid ((4aR,5R)-2-benzyl-1,3-dioxo-octahydro-pyrido[1,2-c]pyrimidin-5-yl)-amide] | > 1 µM | > 10 µM |
